Reference: ChEMBL document CHEMBL3407339, “A novel series of thiazolyl-pyrazoline derivatives: synthesis and evaluation of antifungal activity, cytotoxicity and genotoxicity” (Eur J Med Chem, 2015)
In brackets after ≈: the same amount, converted by molar mass.

system: Nakaseomyces glabratus; experiment: Antifungal activity against Candida glabrata clinical isolate after 48 hrs by broth microdilution assay; assay type: functional; settings: not given
In short: (§1)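 Broth microdilution of DMSO stocks serially diluted in sterile water (4 to 0.0039 mg/mL). Yeasts grown on SDA at 37 °C for 24 h, suspended in double-strength PDB at 10⁵ spores/mL. Incubated at 37 °C for 48 h, then sprayed with 0.5% aqueous TTC. MIC = lowest concentration inhibiting visible growth. Ketoconazole reference.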

Row | Structure (SMILES) | MIC [µg/mL]
1 | COc1ccc(-c2csc(N3N=C(c4ccc(C)s4)CC3c3ccc(F)cc3)n2)cc1 (stereo not given) | 250 (≈ 556 µM)
2 | Cc1ccc(C2=NN(c3nc(-c4ccc(Cl)cc4)cs3)C(c3ccc(F)cc3)C2)s1 (stereo not given) | 125 (≈ 275 µM)
3 | O=[N+]([O-])c1ccc(-c2csc(N3N=C(c4ccc(Cl)s4)CC3c3ccc(F)cc3)n2)cc1 (stereo not given) | 125 (≈ 258 µM)
4 | Cc1ccc(C2=NN(c3nc(-c4ccc5c(c4)OCO5)cs3)C(c3ccc(F)cc3)C2)s1 (stereo not given) | 250 (≈ 539 µM)
5 | N#Cc1ccc(-c2csc(N3N=C(c4ccc(Cl)s4)CC3c3ccc(F)cc3)n2)cc1 (stereo not given) | 125 (≈ 269 µM)

system: Candida albicans; experiment: Antifungal activity against Candida albicans ATCC 90028 after 48 hrs by broth microdilution assay; assay type: functional; settings: ATCC 90028, 48 h; in short: as §1

Row | Structure (SMILES) | MIC [µg/mL]
6 | COc1ccc(-c2csc(N3N=C(c4ccc(C)s4)CC3c3ccc(F)cc3)n2)cc1 (stereo not given) | 500 (≈ 1110 µM)
7 | Cc1ccc(C2=NN(c3nc(-c4ccc(Cl)cc4)cs3)C(c3ccc(F)cc3)C2)s1 (stereo not given) | 250 (≈ 551 µM)
8 | O=[N+]([O-])c1ccc(-c2csc(N3N=C(c4ccc(Cl)s4)CC3c3ccc(F)cc3)n2)cc1 (stereo not given) | 250 (≈ 516 µM)
9 | Cc1ccc(C2=NN(c3nc(-c4ccc5c(c4)OCO5)cs3)C(c3ccc(F)cc3)C2)s1 (stereo not given) | 250 (≈ 539 µM)
10 | N#Cc1ccc(-c2csc(N3N=C(c4ccc(Cl)s4)CC3c3ccc(F)cc3)n2)cc1 (stereo not given) | 250 (≈ 538 µM)

system: Candida tropicalis; experiment: Antifungal activity against Candida tropicalis NRLL Y 12968 after 48 hrs by broth microdilution assay; assay type: functional; settings: NRLL Y 12968, 48 h; in short: as §1

Row | Structure (SMILES) | MIC [µg/mL]
11 | COc1ccc(-c2csc(N3N=C(c4ccc(C)s4)CC3c3ccc(F)cc3)n2)cc1 (stereo not given) | 500 (≈ 1110 µM)
12 | Cc1ccc(C2=NN(c3nc(-c4ccc(Cl)cc4)cs3)C(c3ccc(F)cc3)C2)s1 (stereo not given) | 250 (≈ 551 µM)
13 | O=[N+]([O-])c1ccc(-c2csc(N3N=C(c4ccc(Cl)s4)CC3c3ccc(F)cc3)n2)cc1 (stereo not given) | 250 (≈ 516 µM)
14 | Cc1ccc(C2=NN(c3nc(-c4ccc5c(c4)OCO5)cs3)C(c3ccc(F)cc3)C2)s1 (stereo not given) | 250 (≈ 539 µM)
15 | N#Cc1ccc(-c2csc(N3N=C(c4ccc(Cl)s4)CC3c3ccc(F)cc3)n2)cc1 (stereo not given) | 250 (≈ 538 µM)

system: Pichia kudriavzevii; experiment: Antifungal activity against Candida krusei NRLL Y 7179 after 48 hrs by broth microdilution assay; assay type: functional; settings: NRLL Y 7179, 48 h; in short: as §1

Row | Structure (SMILES) | MIC [µg/mL]
16 | COc1ccc(-c2csc(N3N=C(c4ccc(C)s4)CC3c3ccc(F)cc3)n2)cc1 (stereo not given) | 500 (≈ 1110 µM)
17 | Cc1ccc(C2=NN(c3nc(-c4ccc(Cl)cc4)cs3)C(c3ccc(F)cc3)C2)s1 (stereo not given) | 250 (≈ 551 µM)
18 | O=[N+]([O-])c1ccc(-c2csc(N3N=C(c4ccc(Cl)s4)CC3c3ccc(F)cc3)n2)cc1 (stereo not given) | 250 (≈ 516 µM)
19 | Cc1ccc(C2=NN(c3nc(-c4ccc5c(c4)OCO5)cs3)C(c3ccc(F)cc3)C2)s1 (stereo not given) | 250 (≈ 539 µM)
20 | N#Cc1ccc(-c2csc(N3N=C(c4ccc(Cl)s4)CC3c3ccc(F)cc3)n2)cc1 (stereo not given) | 250 (≈ 538 µM)

system: [Candida] zeylanoides; experiment: Antifungal activity against Candida zeylanoides NRLL Y 1774 after 48 hrs by broth microdilution assay; assay type: functional; settings: Dujonia zeylanoides, NRLL Y 1774, 48 h; in short: as §1

Row | Structure (SMILES) | MIC [µg/mL]
21 | COc1ccc(-c2csc(N3N=C(c4ccc(C)s4)CC3c3ccc(F)cc3)n2)cc1 (stereo not given) | 500 (≈ 1110 µM)
22 | Cc1ccc(C2=NN(c3nc(-c4ccc(Cl)cc4)cs3)C(c3ccc(F)cc3)C2)s1 (stereo not given) | 250 (≈ 551 µM)
23 | O=[N+]([O-])c1ccc(-c2csc(N3N=C(c4ccc(Cl)s4)CC3c3ccc(F)cc3)n2)cc1 (stereo not given) | 250 (≈ 516 µM)
24 | Cc1ccc(C2=NN(c3nc(-c4ccc5c(c4)OCO5)cs3)C(c3ccc(F)cc3)C2)s1 (stereo not given) | 250 (≈ 539 µM)
25 | N#Cc1ccc(-c2csc(N3N=C(c4ccc(Cl)s4)CC3c3ccc(F)cc3)n2)cc1 (stereo not given) | 250 (≈ 538 µM)

system: Candida parapsilosis; experiment: Antifungal activity against Candida parapsilosis NRLL Y 12696 after 48 hrs by broth microdilution assay; assay type: functional; settings: Lodderomyces parapsilosis, NRLL Y 12696, 48 h; in short: as §1

Row | Structure (SMILES) | MIC [µg/mL]
26 | COc1ccc(-c2csc(N3N=C(c4ccc(C)s4)CC3c3ccc(F)cc3)n2)cc1 (stereo not given) | 500 (≈ 1110 µM)
27 | Cc1ccc(C2=NN(c3nc(-c4ccc(Cl)cc4)cs3)C(c3ccc(F)cc3)C2)s1 (stereo not given) | 250 (≈ 551 µM)
28 | O=[N+]([O-])c1ccc(-c2csc(N3N=C(c4ccc(Cl)s4)CC3c3ccc(F)cc3)n2)cc1 (stereo not given) | 250 (≈ 516 µM)
29 | Cc1ccc(C2=NN(c3nc(-c4ccc5c(c4)OCO5)cs3)C(c3ccc(F)cc3)C2)s1 (stereo not given) | 250 (≈ 539 µM)
30 | N#Cc1ccc(-c2csc(N3N=C(c4ccc(Cl)s4)CC3c3ccc(F)cc3)n2)cc1 (stereo not given) | 250 (≈ 538 µM)

system: Aspergillus flavus; experiment: Antifungal activity against Aspergillus flavus NRRL 980 after 72 hrs by broth microdilution assay; assay type: functional; settings: NRRL 980, 72 h
In short: (§2)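 Compounds dissolved in DMSO, diluted in sterile distilled water from 4 to 0.0039 mg/mL. Molds grown on PDA at 25 °C for 5 days, suspended in double-strength PDB at 10⁵ spores/mL. Incubated at 25 °C for 72 h; mycelial growth read under stereo microscope. MIC = lowest concentration inhibiting visible growth. Ketoconazole reference.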

Row | Structure (SMILES) | MIC [µg/mL]
31 | COc1ccc(-c2csc(N3N=C(c4ccc(C)s4)CC3c3ccc(F)cc3)n2)cc1 (stereo not given) | 250 (≈ 556 µM)
32 | Cc1ccc(C2=NN(c3nc(-c4ccc(Cl)cc4)cs3)C(c3ccc(F)cc3)C2)s1 (stereo not given) | 250 (≈ 551 µM)
33 | O=[N+]([O-])c1ccc(-c2csc(N3N=C(c4ccc(Cl)s4)CC3c3ccc(F)cc3)n2)cc1 (stereo not given) | 250 (≈ 516 µM)
34 | Cc1ccc(C2=NN(c3nc(-c4ccc5c(c4)OCO5)cs3)C(c3ccc(F)cc3)C2)s1 (stereo not given) | 250 (≈ 539 µM)
35 | N#Cc1ccc(-c2csc(N3N=C(c4ccc(Cl)s4)CC3c3ccc(F)cc3)n2)cc1 (stereo not given) | 250 (≈ 538 µM)

system: Aspergillus niger; experiment: Antifungal activity against Aspergillus niger ATCC 1094 after 72 hrs by broth microdilution assay; assay type: functional; settings: ATCC 1094, 72 h; in short: as §2

Row | Structure (SMILES) | MIC [µg/mL]
36 | COc1ccc(-c2csc(N3N=C(c4ccc(C)s4)CC3c3ccc(F)cc3)n2)cc1 (stereo not given) | 250 (≈ 556 µM)
37 | Cc1ccc(C2=NN(c3nc(-c4ccc(Cl)cc4)cs3)C(c3ccc(F)cc3)C2)s1 (stereo not given) | 250 (≈ 551 µM)
38 | O=[N+]([O-])c1ccc(-c2csc(N3N=C(c4ccc(Cl)s4)CC3c3ccc(F)cc3)n2)cc1 (stereo not given) | 250 (≈ 516 µM)
39 | Cc1ccc(C2=NN(c3nc(-c4ccc5c(c4)OCO5)cs3)C(c3ccc(F)cc3)C2)s1 (stereo not given) | 250 (≈ 539 µM)
40 | N#Cc1ccc(-c2csc(N3N=C(c4ccc(Cl)s4)CC3c3ccc(F)cc3)n2)cc1 (stereo not given) | 250 (≈ 538 µM)

system: Aspergillus parasiticus; experiment: Antifungal activity against Aspergillus parasiticus NRRL 465 after 72 hrs by broth microdilution assay; assay type: functional; settings: NRRL 465, 72 h; in short: as §2

Row | Structure (SMILES) | MIC [µg/mL]
41 | COc1ccc(-c2csc(N3N=C(c4ccc(C)s4)CC3c3ccc(F)cc3)n2)cc1 (stereo not given) | 250 (≈ 556 µM)
42 | Cc1ccc(C2=NN(c3nc(-c4ccc(Cl)cc4)cs3)C(c3ccc(F)cc3)C2)s1 (stereo not given) | 250 (≈ 551 µM)
43 | O=[N+]([O-])c1ccc(-c2csc(N3N=C(c4ccc(Cl)s4)CC3c3ccc(F)cc3)n2)cc1 (stereo not given) | 250 (≈ 516 µM)
44 | Cc1ccc(C2=NN(c3nc(-c4ccc5c(c4)OCO5)cs3)C(c3ccc(F)cc3)C2)s1 (stereo not given) | 250 (≈ 539 µM)
45 | N#Cc1ccc(-c2csc(N3N=C(c4ccc(Cl)s4)CC3c3ccc(F)cc3)n2)cc1 (stereo not given) | 250 (≈ 538 µM)

system: Fusarium solani; experiment: Antifungal activity against Fusarium solani NRRL 13414 after 72 hrs by broth microdilution assay; assay type: functional; settings: NRRL 13414, 72 h; in short: as §2

Row | Structure (SMILES) | MIC [µg/mL]
46 | COc1ccc(-c2csc(N3N=C(c4ccc(C)s4)CC3c3ccc(F)cc3)n2)cc1 (stereo not given) | 250 (≈ 556 µM)
47 | Cc1ccc(C2=NN(c3nc(-c4ccc(Cl)cc4)cs3)C(c3ccc(F)cc3)C2)s1 (stereo not given) | 250 (≈ 551 µM)
48 | O=[N+]([O-])c1ccc(-c2csc(N3N=C(c4ccc(Cl)s4)CC3c3ccc(F)cc3)n2)cc1 (stereo not given) | 250 (≈ 516 µM)
49 | Cc1ccc(C2=NN(c3nc(-c4ccc5c(c4)OCO5)cs3)C(c3ccc(F)cc3)C2)s1 (stereo not given) | 250 (≈ 539 µM)
50 | N#Cc1ccc(-c2csc(N3N=C(c4ccc(Cl)s4)CC3c3ccc(F)cc3)n2)cc1 (stereo not given) | 250 (≈ 538 µM)

system: A549; experiment: Antiproliferative activity against human A549 cells after 24 hrs by XTT assay; assay type: functional, cell-based; settings: A549, 24 h
In short: (§3)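 A549 cells in RPMI and NIH/3T3 cells in DMEM, each with fetal calf serum, antibiotics and 7.5% NaHCO₃, at 37 °C, 5% CO₂. Seeded at 20,000 cells/well, 24 h, then compounds added in medium at 500–3.9 doses (final DMSO <0.1%) for 24 h. XTT read after 3 h at 480 nm (ref 680 nm). IC₅₀ by non-linear regression; triplicates; cisplatin control.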

Row | Structure (SMILES) | IC50 [µg/mL]
51 | COc1ccc(-c2csc(N3N=C(c4ccc(C)s4)CC3c3ccc(F)cc3)n2)cc1 (stereo not given) | 184 (≈ 408 µM)
52 | Cc1ccc(C2=NN(c3nc(-c4ccc(Cl)cc4)cs3)C(c3ccc(F)cc3)C2)s1 (stereo not given) | > 500
53 | O=[N+]([O-])c1ccc(-c2csc(N3N=C(c4ccc(Cl)s4)CC3c3ccc(F)cc3)n2)cc1 (stereo not given) | > 500
54 | Cc1ccc(C2=NN(c3nc(-c4ccc5c(c4)OCO5)cs3)C(c3ccc(F)cc3)C2)s1 (stereo not given) | 173 (≈ 374 µM)
55 | N#Cc1ccc(-c2csc(N3N=C(c4ccc(Cl)s4)CC3c3ccc(F)cc3)n2)cc1 (stereo not given) | > 500

system: not listed separately; experiment: Cytotoxicity against mouse NIH/3T3 cells after 24 hrs by XTT assay; assay type: cell-based; settings: NIH3T3, 24 h; in short: as §3

Row | Structure (SMILES) | IC50 [µg/mL]
56 | COc1ccc(-c2csc(N3N=C(c4ccc(C)s4)CC3c3ccc(F)cc3)n2)cc1 (stereo not given) | 146 (≈ 326 µM)
57 | Cc1ccc(C2=NN(c3nc(-c4ccc(Cl)cc4)cs3)C(c3ccc(F)cc3)C2)s1 (stereo not given) | > 500
58 | O=[N+]([O-])c1ccc(-c2csc(N3N=C(c4ccc(Cl)s4)CC3c3ccc(F)cc3)n2)cc1 (stereo not given) | > 500
59 | Cc1ccc(C2=NN(c3nc(-c4ccc5c(c4)OCO5)cs3)C(c3ccc(F)cc3)C2)s1 (stereo not given) | 125 (≈ 270 µM)
60 | N#Cc1ccc(-c2csc(N3N=C(c4ccc(Cl)s4)CC3c3ccc(F)cc3)n2)cc1 (stereo not given) | > 500
